# ARFGAP1 inhibitor: rat ARFGAP1 inhibition | inhibition, % at 16.5 µM | 0.26% of 360,000 active | AID 651572 | Arfgap1-stimulated ARF1 GTP hydrolysis, GDP FP detection | Q62848;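 active means inhibition above a per-plate limit, mean inhibition of low control wells plus 3 SD, cut at about 25% in these data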;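 further: 0% = DMSO wells with enzyme and 100% = wells lacking Arfgap1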
# Target sequence (Q62848 1-136 limits assumed): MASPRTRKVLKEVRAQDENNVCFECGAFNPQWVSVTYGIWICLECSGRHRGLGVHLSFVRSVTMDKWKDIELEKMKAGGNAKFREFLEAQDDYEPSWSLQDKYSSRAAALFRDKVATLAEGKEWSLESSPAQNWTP
#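 System: truncated rat Arfgap1 GAP domain / Benchmarks: high control wells lacking Arfgap1, low control full reaction with DMSO / Times: compound-enzyme preincubation 20 min, reaction 120 min, detection 60 min, 25 °C / Repeats: one replicate per compound / Also added: human ARF1(Δ1-17)-GTP substrate / Measured by: Tracer-displacement fluorescence polarization with EDTA stop, 620/688 nm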
# ASAP1 GAP inh: inhibitors of human ASAP1 ArfGAP activity. Q9ULH1. ASAP1-stimulated ARF1 GTP hydrolysis, GDP FP detection. inhibition, % at 16.5 µM. 0.19% of 360,000 active. AID 624377; in the data active means inhibition above about 25%;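 further: 0% = vehicle with enzyme and substrate and 100% = no enzyme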
# Target sequence (Q9ULH1 325-724 limits assumed): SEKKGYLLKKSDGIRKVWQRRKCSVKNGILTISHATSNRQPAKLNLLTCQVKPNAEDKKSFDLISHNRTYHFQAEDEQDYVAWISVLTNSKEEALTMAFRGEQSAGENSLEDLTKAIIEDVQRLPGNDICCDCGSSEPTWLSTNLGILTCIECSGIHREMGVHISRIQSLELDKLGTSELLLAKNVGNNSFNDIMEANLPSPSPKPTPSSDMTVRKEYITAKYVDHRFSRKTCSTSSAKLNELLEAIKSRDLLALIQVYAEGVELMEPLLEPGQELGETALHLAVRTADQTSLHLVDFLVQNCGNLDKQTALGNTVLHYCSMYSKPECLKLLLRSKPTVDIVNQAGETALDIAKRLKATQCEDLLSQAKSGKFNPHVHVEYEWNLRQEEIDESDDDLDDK
# SMARCA2 act: increases SMARCA2 function in MMTV reporter cells; MG213 cells, MMTV-luciferase reporter, dexamethasone, overnight; activation, % at 9.1 µM; 1% of 370,000 active; in the data active means activation above about 7.8%;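 further: 0% = vehicle wells and 100% = reference activator wells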
# esBAF inh: SWI/SNF esBAF complex inhibition | mouse ES cells, Bmi1-luciferase knock-in reporter, 24 h; 100% = twice the neutral-well signal | reporter increase, % at 12.5 µM | 2% of 350,000 active | AID 602393; in the data active means activation above about 40%; inconclusive means no clear call, values can overlap the other calls;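 further: 0% = median of the plate's neutral control wells and 100% = double that signal; a rise in the Bmi1 reporter signal indicates esBAF inhibition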
# SMARCA2 act conf: SMARCA2 activation, confirmation screen; MG213 cells, MMTV-luciferase with dexamethasone, luminescence, overnight; MG213 cells expressing E1A, Rb sequestered; DMSO wells 0%, reference activator 100%; 30% of 3,500 active; shares compounds with SMARCA2 act; activation, % at 9.1 µM;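 active means activation above its plate's cutoff, the mean activation of tested wells plus 3 SD, cut at about 7.9% in these data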
# GAL4-VP16 Luc: GAL4-VP16 reporter activation counter-screen; activation, % at 9.1 µM; 41% of 3,500 active; HEK293 GAL4-VP16 pG5luc reporter, luciferase luminescence; scaled: DMSO wells 0%, SAHA wells 100%; shares compounds with SMARCA2 act;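 active means activation above the solvent-only control well mean plus 3 SD, averaged across control plates, cut at about 5.2% in these data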
# * = called active by the depositor; ? = inconclusive; . = no result shown. The list is not random: actives were taken first. Their share in the collection is about 2.6%.
SMILES,ARFGAP1 inhibitor,ASAP1 GAP inh,SMARCA2 act,esBAF inh,SMARCA2 act conf,GAL4-VP16 Luc
CNC[C@H]1Oc2c(NC(=O)c3cnccn3)cccc2C(=O)N([C@@H](C)CO)C[C@H]1C,.,.,.,3.7,.,.
CCn1c(SCC(=O)c2ccc(F)cc2)nnc1-c1ccoc1C,-4.6,-1.1,9.6*,21.3,4.3,2.2
O=C(COC(=O)c1nc(Cl)c(Cl)c(Cl)c1Cl)NCc1ccccc1,5.9,-16.9,20.7*,2.2,53.3*,1.5
COc1ccc(-c2ccc(-c3noc(-c4ccccc4)n3)c(OC)n2)cc1,2.2,12.8,11.8*,-4.7,1.6,2.3
C[C@H](O)C#Cc1cnc2c(c1)C(=O)N([C@H](C)CO)C[C@H](C)[C@H](CN(C)C(=O)c1ccccc1F)O2,.,.,.,0.6,.,.
COc1ccc(NC(=O)N(C)C[C@H]2OCc3ccccc3-c3c(n(C)c4ccccc34)C(=O)N([C@H](C)CO)C[C@@H]2C)c(OC)c1,.,.,.,9.2,.,.
COCCNC(=O)C[C@@H]1CC[C@@H]2[C@H](COc3ccc(NC(=O)c4cnccn4)cc3C(=O)N2C)O1,.,.,.,4.3,.,.
COc1c(C)cccc1C(=O)Nc1ccc(N2CCOCC2)c(Cl)c1,5.4,-7.6,8.5*,58.5*,3.5,14.4*
CCCC(=O)Nc1ccc2c(c1)C(=O)N(C)C[C@@H](OC)[C@H](C)CN(Cc1ccccn1)[C@H](C)CO2,.,.,.,-3.0,.,.
C=CCc1ccc(OCCCCN2CCC(C)CC2)c(OC)c1,5.0,-9.0,12.1*,.,-5.6,3.0
Cc1ccc(C(=O)Nc2cc(Cl)ccc2OC(=O)c2ccc(C)cc2)cc1,11.7,7.2,8.0*,.,7.3,10.3*
Cn1c2ccc(Cl)cc2c2nc3ccccc3nc21,14.4,1.4,9.4*,12.6,11.4*,3.1
O=C(N/N=C/C(Br)=C\c1ccccc1)c1ccco1,-2.3,-16.9,9.4*,.,7.2,17.3*
COC(=O)c1ccc(-c2nc(-c3ccc(Br)o3)no2)cc1,1.0,-0.4,-0.6,23.1,.,.
C[C@@H]1CN([C@@H](C)CO)S(=O)(=O)c2ccc(-c3ccc(F)cc3)cc2O[C@@H]1CN(C)C(=O)Nc1ccccc1F,.,.,.,2.8,.,.
Cc1ccc(-c2nnc(/C=C/c3ccccc3)o2)cc1,2.2,-10.0,9.1*,.,7.4,10.1*
Cc1cnc(NC(=O)Nc2ccc(Cl)cc2)s1,6.2,-3.8,12.3*,.,8.3*,11.4*
CCOc1cc(/C=C2\CN(CC)C/C(=C\c3ccc(O)c(OCC)c3)C2=O)ccc1O,-2.1,10.9,10.1*,23.0,-7.3,-3.4
Cc1noc(C)c1S(=O)(=O)Nc1ccc2c(c1)CC(=O)N([C@H](C)CO)C[C@@H](C)[C@@H](CN(C)C(=O)Nc1ccc3c(c1)OCO3)O2,.,.,.,0.2,.,.
Cc1ccc(C(=O)CNc2cccc([N+](=O)[O-])c2)cc1,-3.6,-1.5,10.6*,23.9,6.8,6.3*
CC(C)C#Cc1cnc2c(c1)C(=O)N([C@@H](C)CO)C[C@@H](C)[C@@H](CN(C)C(=O)CCN1CCCCC1)O2,.,.,.,-0.9,.,.
CCCCCCCCCc1conc1C(=O)/C=C/c1oc2c(c1C)CCC(C)C2 (stereo not drawn),-2.3,-0.4,9.0*,.,-7.2,0.2
CN(C)CCNc1cccc2sc3ccc(O)cc3c(=O)c12,3.3,6.0,15.6*,.,31.5*,8.4*
O=C1NC(=Nc2ccc3ccccc3c2)S/C1=C/c1ccco1,7.5,11.3,10.0*,14.8,6.0,4.1
COc1ccc(C(=O)/C=C/c2ccc3c(c2)OCCO3)cc1,-12.9,-2.0,-0.2,7.5,.,.
SMILES,ARFGAP1 inhibitor,ASAP1 GAP inh,SMARCA2 act,esBAF inh,SMARCA2 act conf,GAL4-VP16 Luc
Cc1ccc(NC(=S)N2CCC(c3ccccc3)C2)c(Cl)c1 (stereo not drawn),0.9,7.6,8.8*,.,4.1,9.3*
CO[C@H]1CN(C)C(=O)c2cc(NC(=O)Nc3ccccc3F)ccc2OC[C@@H](C)N(C(C)=O)C[C@H]1C,.,.,.,-2.3,.,.
C[C@@H](NC(=O)C[C@@H]1CC[C@@H](NS(=O)(=O)c2cccc(F)c2)[C@H](CO)O1)c1ccccc1,.,.,.,-2.1,.,.
CC1CCCCC1NC(=O)C(Cc1ccccc1)NS(=O)(=O)c1cccs1 (stereo not drawn),-0.7,-4.6,8.7*,-7.1,3.1,-0.2
O=C(C[C@H]1C=C[C@H](NC(=O)CN2CCOCC2)[C@@H](CO)O1)NCCc1ccccc1,.,.,.,-3.5,.,.
CSc1nsc(SCC(=O)Nc2ccc(NC(C)=O)cc2)n1,-12.6,-11.1,-1.2,11.9,.,.
COc1ccc([C@H]2CC(=O)C=C(c3ccc4c(c3)OCCO4)C2)cc1,0.2,6.1,8.3*,13.8,2.2,1.9
COC(=O)c1ccc2c(=O)n(CC3CCCO3)c(SCC(=O)Nc3ccccc3OC)nc2c1 (stereo not drawn),12.5,-5.2,1.0,15.6,.,.
COc1ccc2nc3sc(C(=O)N4CCN(C)CC4)cc3cc2c1,2.6,-4.3,1.4,33.8,.,.
CC(Oc1ccc(Br)cc1)C(=O)O/N=C(\N)c1ccncc1 (stereo not drawn),-1.7,1.3,12.4*,2.9,-4.4,-0.1
COCC#Cc1cnc2c(c1)C(=O)N([C@@H](C)CO)C[C@@H](C)[C@H](CN(C)C(=O)c1ccc(F)cc1)O2,.,.,.,3.5,.,.
COc1ccccc1NC(=O)C(=O)/C=C(\O)c1ccccc1,-0.5,-1.7,10.3*,?,-1.0,0.3
COc1cc(/C=N/NC(=O)CC2(C)OCCCO2)ccc1OCc1ccc(Cl)cc1Cl,1.2,-7.8,0.5,.,.,.
CCC(C)NC(=O)c1ccc2c(SCC(=O)O)c3c(nc2c1)CCCC3 (stereo not drawn),-5.6,6.8,-1.7,3.7,.,.
Clc1ccc(-n2ncc3c(NCc4ccccn4)ncnc32)cc1,1.7,16.9,11.5*,67.9*,11.3*,6.0*
O=C(/C=C/c1ccc2c(c1)OCCO2)c1ccccc1,11.2,14.4,17.4*,.,10.4*,9.1*
Cc1noc(C)c1NC(=O)N[C@@H]1CC[C@@H](CC(=O)N2CCCCC2)O[C@H]1CO,.,.,.,0.2,.,.
CC(=O)Nc1cc(-c2ccc(N3CCN(C)CC3)cc2)cn2c(-c3ccccc3)cnc12,6.1,5.9,2.6,5.7,.,.
CC(=O)Nc1ccc(C(=O)OCC(=O)N2CCCC2=O)cc1,-6.0,-9.4,8.9*,-2.2,0.5,1.2
O=C(N/N=C/c1cccs1)c1ccccn1,5.3,-5.0,10.3*,.,9.6*,8.9*
O=C(C[C@@H]1CC[C@H]2[C@@H](COC[C@H](O)CN2Cc2ccccc2)O1)N[C@H]1CCN(Cc2ccccc2)C1,.,.,.,-0.8,.,.
Oc1ccc(-c2nc3ccccc3s2)c(O)c1,0.4,0.6,13.6*,.,5.8,10.3*
O=S(=O)(c1cccc(-c2n[nH]c(=S)n2C2CCCC2)c1)N1CCOCC1,8.7,13.7,8.8*,.,-0.9,0.4
Nc1nc2c(C(=O)N3CCOCC3)nnn2c2ccccc12,5.1,10.6,11.3*,2.9,5.6,9.1*
COc1ccccc1CNc1ncnc2c1cnn2-c1ccccc1,-3.8,18.1,8.2*,70.8*,0.8,4.2
CCNC(=O)C[C@H]1CC[C@@H]2[C@@H](COc3ccc(NC(=O)c4ccc(C(F)(F)F)cc4)cc3C(=O)N2C)O1,.,.,.,5.8,.,.
C[C@@H]1CN([C@H](C)CO)C(=O)Cc2cc(NS(C)(=O)=O)ccc2O[C@@H]1CN(C)S(=O)(=O)c1cccs1,.,.,.,-4.8,.,.

# From PubChem
